Measurements as given in paper PMC11913021 (Journal of Medicinal Chemistry, 2024).
Substitutions are numbered along the chain they refer to. “And” between values parts separate entries of the source, which are not always exact repeats. Identical values can stand only once.

How the values were obtained:
A549 cells [1] = assay: IncuCyte cell growth and death assay; type: cell-based; settings: time-dependent
A549 cells [2] = assay: WST-1 cell viability assay, A549; type: cell-based; settings: read-out: IC50 of viability; A549, WST-1, 48 h
Method in brief: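 Cells grown in DMEM or RPMI 1640 with 10% FBS and 1% penicillin/streptomycin at 37 °C, 5% CO2. Seeded at 5 × 10^3 cells/well and held 24 h at 37 °C, then exposed to test compound for 48 h. WST-1 absorbance was read at 450 nm, in triplicate. IC50 was taken as the concentration giving 50% growth inhibition versus control.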

L425A mutant PLD1 = target: T1, L425A mutant PLD1 (Homo sapiens, UniProt Q13393, L425A); assay: PLD activity assay in L425A mutant PLD1-transfected cells; type: cell-based
T1 sequence (Q13393 1-1036 isoform Q13393-2 L425A): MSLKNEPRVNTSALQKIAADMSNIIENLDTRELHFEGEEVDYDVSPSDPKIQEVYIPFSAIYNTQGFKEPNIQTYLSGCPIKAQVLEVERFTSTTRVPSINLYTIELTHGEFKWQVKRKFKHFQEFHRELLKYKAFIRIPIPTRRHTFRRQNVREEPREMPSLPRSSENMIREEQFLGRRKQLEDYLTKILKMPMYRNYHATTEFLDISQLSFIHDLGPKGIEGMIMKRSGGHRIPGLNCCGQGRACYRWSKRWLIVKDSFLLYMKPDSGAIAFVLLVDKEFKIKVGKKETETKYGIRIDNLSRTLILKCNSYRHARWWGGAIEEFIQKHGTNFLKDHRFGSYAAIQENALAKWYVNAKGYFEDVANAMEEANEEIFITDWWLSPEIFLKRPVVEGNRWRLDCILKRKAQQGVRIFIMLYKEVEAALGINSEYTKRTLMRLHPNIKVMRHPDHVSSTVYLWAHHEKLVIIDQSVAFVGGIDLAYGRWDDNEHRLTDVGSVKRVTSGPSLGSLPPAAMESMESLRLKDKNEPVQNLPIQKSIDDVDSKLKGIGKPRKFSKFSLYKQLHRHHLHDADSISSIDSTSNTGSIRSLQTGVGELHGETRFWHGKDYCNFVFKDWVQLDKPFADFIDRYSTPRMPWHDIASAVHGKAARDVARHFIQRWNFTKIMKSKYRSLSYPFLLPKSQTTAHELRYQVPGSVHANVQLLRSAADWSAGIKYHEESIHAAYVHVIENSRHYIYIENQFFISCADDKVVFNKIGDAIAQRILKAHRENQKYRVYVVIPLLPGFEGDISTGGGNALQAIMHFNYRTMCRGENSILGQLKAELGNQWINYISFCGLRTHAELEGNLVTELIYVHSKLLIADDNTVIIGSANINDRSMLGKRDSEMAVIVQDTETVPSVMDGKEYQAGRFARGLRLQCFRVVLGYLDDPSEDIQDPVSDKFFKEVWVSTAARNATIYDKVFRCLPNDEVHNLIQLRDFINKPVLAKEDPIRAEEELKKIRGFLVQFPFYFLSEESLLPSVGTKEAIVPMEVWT

A549 cells [3] = assay: Cell apoptosis assay; type: cell-based; settings: flow cytometry and caspase-3 activity assay
Method in brief: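 Apoptosis detected by Annexin V-FITC staining and flow cytometry. For caspase-3, cells were grown to about 40% density and given test compound, or the inhibitor Ac-DEVD-CHO, at 10 μM for 48 h. After a PBS wash, 1 μM NucView 488 caspase-3 substrate was added for 30 min at RT, then 1 μM Hoechst 33342. Both fluorescences were read on a plate reader.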

wild-type PLD1 = target: T2, wild-type PLD1 (Homo sapiens, UniProt Q13393); assay: PLD activity assay in wild-type PLD1-transfected cells; type: cell-based
T2 sequence (Q13393 1-1036 isoform Q13393-2): T1 sequence (Q13393 1-1036 isoform Q13393-2 L425A) with A425L

A549 cells [4] = assay: In vitro phagocytosis assay; type: cell-based, human; settings: A549 cocultured with PMA-activated THP-1
Method in brief: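 A549 cells treated with test compound for 48 h in RPMI with 10% FBS, then labelled with 1 μM CFSE. THP-1 cells were differentiated with PMA for 36 h, and 5 × 10^5 were co-incubated with equal CFSE-labelled cells in serum-free RPMI for 2 h. After Fc block and PerCP-Cy5.5 anti-CD11b staining (20 min, 4 °C), CFSE+CD11b+ cells were counted by flow cytometry in at least three independent experiments.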

For “N-(3,5-Bis(trifluoromethyl)phenyl)-3-(1H-indol-3-yl)propanamide [3r]”, the “death of A549 cells” value (A549 cells [1]) was “increased”, the “proliferation of A549 cells” value (A549 cells [1]) was “significantly suppressed” and the IC50 (A549 cells [2]) was 18 µM and 18.4 µM. The PLD activity (L425A mutant PLD1) was “significantly suppressed”, the “apoptosis of A549 cells” value (A549 cells [3]) was “induced” and the PLD activity (wild-type PLD1) was “significantly suppressed”. For the same substance, the “CD11b^+CFSE^+ macrophages (phagocytosis)” value (A549 cells [4]) was “significantly increased”.
